Results from ChEMBL document CHEMBL3627597, “Synthesis of Fluorine-Containing Phosphodiesterase 10A (PDE10A) Inhibitors and the In Vivo Evaluation of F-18 Labeled PDE10A PET Tracers in Rodent and Nonhuman Primate” (J Med Chem, 2015).

Columns and labels:
Rattus norvegicus [1] = experiment: Biodistribution in Sprague-Dawley rat fat tissue at 1.48 to 2.22 MBq, iv measured at 30 mins by gamma counting analysis; assay type: ADME, organism-based, Adipose tissue; settings: in vivo, 0.5 h
In short: (§1)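 Male Sprague-Dawley rats (250 - 400 g), tail-vein injection of 1.48 - 2.22 MBq radiotracer under 2.5% isoflurane in oxygen; n=4 per time point, euthanized at 5, 30 and 60 min p.i. Brain regions obtained by gross dissection; peripheral tissues collected. Samples weighed, gamma-counted against a diluted-injectate standard; %ID/g calculated.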

Putamen = experiment: Drug uptake in cynomolgus monkey putamen at 185 to 259 MBq, iv measured over 180 mins by micro PET image analysis; assay type: ADME, organism-based, Macaca fascicularis; settings: in vivo, 3 h
In short: (§2)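 Adult male cynomolgus macaques (~4–6 kg), three studies per tracer, fasted 12 h. Induction with ketamine 10 mg/kg plus glycopyrrolate 0.13 mg/kg i.m. Transmission scans of 10 min for positioning and 45 min for attenuation correction, then a 3 h dynamic microPET emission scan after venous injection of 185 - 259 MBq. ROI time-activity curves expressed as SUV (body weight and injected dose).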

Nucleic Acid [2] = experiment: Ratio of drug level in striatum to cerebellum in cynomolgus monkey at 185 to 259 MBq, iv measured at 70 mins by micro PET image analysis; assay type: ADME, organism-based, Macaca fascicularis; settings: in vivo
In short: (§3)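 Adult male cynomolgus macaques (~4–6 kg), three independent PET studies per tracer on a microPET Focus 220. Animals fasted 12 h and anesthetized with ketamine (10 mg/kg) plus glycopyrrolate (0.13 mg/kg) i.m. A 10 min positioning transmission scan and a 45 min attenuation transmission scan were run, then a 3 h dynamic emission scan after venous tracer injection. Regional TACs came from ROIs, expressed as SUV (body weight, injected dose).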

Kidney [3] = experiment: Biodistribution in Sprague-Dawley rat kidney at 1.48 to 2.22 MBq, iv measured at 60 mins by gamma counting analysis; assay type: ADME, organism-based; settings: in vivo, 1 h; in short: as §1
Nucleic Acid [4] = experiment: Ratio of drug level in striatum to frontal in cynomolgus monkey at 185 to 259 MBq, iv measured at 70 mins by micro PET image analysis; assay type: ADME, organism-based, Macaca fascicularis; settings: in vivo; in short: as §3
Nucleic Acid [5] = experiment: Ratio of drug level in striatum to midbrain region in cynomolgus monkey at 185 to 259 MBq, iv measured at 40 mins by micro PET image analysis; assay type: ADME, organism-based, Macaca fascicularis, Brain; settings: in vivo; in short: as §3
[6] = Metabolic stability in cynomolgus monkey plasma assessed as compound remaining at 185 to 259 MBq, iv measured at 15 mins by HPLC analysis; assay type: ADME, organism-based, Macaca fascicularis; settings: read-out: Stability
In short: (§4)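 Arterial blood (~1.5 mL) drawn at 2, 15, 30, 60 and 90 min p.i. into heparinized syringes, then centrifuged to plasma. Plasma deproteinated with 2 parts ice-cold methanol. Extract run on C-18 HPLC, MeCN/0.1 M ammonium formate pH 4.5, 0.9 mL/min, UV 254 nm. 1-min fractions over 16 min were well-counted and decay-corrected; parent percentage taken from recovered activity.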

[7] = Metabolic stability in cynomolgus monkey plasma assessed as compound remaining at 185 to 259 MBq, iv measured at 2 mins by HPLC analysis; assay type: ADME, organism-based, Macaca fascicularis; settings: read-out: Stability; in short: as §4
Nucleic Acid [8] = experiment: Ratio of drug level in striatum to occipital in cynomolgus monkey at 185 to 259 MBq, iv measured at 40 mins by micro PET image analysis; assay type: ADME, organism-based, Macaca fascicularis; settings: in vivo; in short: as §3
Nucleic Acid [9] = experiment: Ratio of drug level in striatum to hippocampus in cynomolgus monkey at 185 to 259 MBq, iv measured at 70 mins by micro PET image analysis; assay type: ADME, organism-based, Macaca fascicularis; settings: in vivo; in short: as §3
Blood [10] = experiment: Biodistribution in Sprague-Dawley rat blood at 1.48 to 2.22 MBq, iv measured at 5 mins by gamma counting analysis; assay type: ADME, organism-based; settings: in vivo; in short: as §1
Liver = experiment: Biodistribution in Sprague-Dawley rat liver at 1.48 to 2.22 MBq, iv measured at 60 mins by gamma counting analysis; assay type: ADME, organism-based; settings: in vivo, 1 h; in short: as §1
Nucleic Acid [11] = experiment: Ratio of drug level in striatum to temporal region in cynomolgus monkey at 185 to 259 MBq, iv measured at 40 mins by micro PET image analysis; assay type: ADME, organism-based, Macaca fascicularis; settings: in vivo; in short: as §3
Muscle tissue [12] = experiment: Biodistribution in Sprague-Dawley rat muscle at 1.48 to 2.22 MBq, iv measured at 60 mins by gamma counting analysis; assay type: ADME, organism-based; settings: in vivo, 1 h; in short: as §1
Rattus norvegicus [13] = experiment: Biodistribution in Sprague-Dawley rat fat tissue at 1.48 to 2.22 MBq, iv measured at 5 mins by gamma counting analysis; assay type: ADME, organism-based, Adipose tissue; settings: in vivo; in short: as §1
Bone [14] = experiment: Biodistribution in Sprague-Dawley rat bone at 1.48 to 2.22 MBq, iv measured at 30 mins by gamma counting analysis; assay type: ADME, organism-based, Bone element; settings: in vivo, 0.5 h; in short: as §1
Rattus norvegicus [15] = experiment: Biodistribution in Sprague-Dawley rat fat tissue at 1.48 to 2.22 MBq, iv measured at 60 mins by gamma counting analysis; assay type: ADME, organism-based, Adipose tissue; settings: in vivo, 1 h; in short: as §1
[16] = Metabolic stability in cynomolgus monkey plasma assessed as compound remaining at 185 to 259 MBq, iv measured at 60 mins by HPLC analysis; assay type: ADME, organism-based, Macaca fascicularis; settings: read-out: Stability; in short: as §4
Muscle tissue [17] = experiment: Biodistribution in Sprague-Dawley rat muscle at 1.48 to 2.22 MBq, iv measured at 5 mins by gamma counting analysis; assay type: ADME, organism-based; settings: in vivo; in short: as §1
[18] = Metabolic stability in cynomolgus monkey plasma assessed as compound remaining at 185 to 259 MBq, iv measured at 30 mins by HPLC analysis; assay type: ADME, organism-based, Macaca fascicularis; settings: read-out: Stability; in short: as §4
Brain [19] = experiment: Biodistribution in Sprague-Dawley rat brain at 1.48 to 2.22 MBq, iv measured at 60 mins by gamma counting analysis; assay type: ADME, organism-based; settings: in vivo, 1 h; in short: as §1
Nucleic Acid [20] = experiment: Ratio of drug level in striatum to frontal in cynomolgus monkey at 185 to 259 MBq, iv measured at 40 mins by micro PET image analysis; assay type: ADME, organism-based, Macaca fascicularis; settings: in vivo; in short: as §3
Bone [21] = experiment: Biodistribution in Sprague-Dawley rat bone at 1.48 to 2.22 MBq, iv measured at 60 mins by gamma counting analysis; assay type: ADME, organism-based, Bone element; settings: in vivo, 1 h; in short: as §1
[22] = Ratio of drug level in striatum to cerebellum in Sprague-Dawley rat at 1.48 to 2.22 MBq, iv measured at 5 to 30 mins by gamma counting analysis; assay type: ADME, organism-based; settings: in vivo
In short: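 Striatum, cerebellum and cortex obtained by gross dissection from Sprague-Dawley rats (250 - 400 g, n=4 per time point) after tail-vein injection of 1.48 - 2.22 MBq under isoflurane anesthesia. Tissues weighed and gamma-counted with an injectate standard to give %ID/g; ratios taken from striatal versus non-target uptake.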

Muscle tissue [23] = experiment: Biodistribution in Sprague-Dawley rat muscle at 1.48 to 2.22 MBq, iv measured at 30 mins by gamma counting analysis; assay type: ADME, organism-based; settings: in vivo, 0.5 h; in short: as §1
Blood [24] = experiment: Biodistribution in Sprague-Dawley rat blood at 1.48 to 2.22 MBq, iv measured at 60 mins by gamma counting analysis; assay type: ADME, organism-based; settings: in vivo, 1 h; in short: as §1
Plasma = experiment: Retention time of the compound in cynomolgus monkey plasma at 185 to 259 MBq, iv by HPLC analysis; assay type: ADME, organism-based, Macaca fascicularis; in short: as §4
Brain [25] = experiment: Biodistribution in Sprague-Dawley rat brain at 1.48 to 2.22 MBq, iv measured at 30 mins by gamma counting analysis; assay type: ADME, organism-based; settings: in vivo, 0.5 h; in short: as §1
Bone [26] = experiment: Biodistribution in Sprague-Dawley rat bone at 1.48 to 2.22 MBq, iv measured at 5 mins by gamma counting analysis; assay type: ADME, organism-based, Bone element; settings: in vivo; in short: as §1
Caudate = experiment: Drug uptake in cynomolgus monkey caudate at 185 to 259 MBq, iv measured over 180 mins by micro PET image analysis; assay type: ADME, organism-based, Macaca fascicularis, Caudate nucleus; settings: in vivo, 3 h; in short: as §2
Kidney [27] = experiment: Biodistribution in Sprague-Dawley rat kidney at 1.48 to 2.22 MBq, iv measured at 30 mins by gamma counting analysis; assay type: ADME, organism-based; settings: in vivo, 0.5 h; in short: as §1

In the case of `Cn1cc(-c2ccncc2)c(-c2ccc(OCc3nc4ccccc4cc3OCC[18F])cc2)n1`, the Drug uptake (Rattus norvegicus [1]) is reported as 0.202 % ID/g, the Drug uptake (Putamen) is reported as “Active” and the Ratio (Nucleic Acid [2]) is reported as greater than 5. The Drug uptake (Kidney [3]) was 0.841 % ID/g, the Ratio (Nucleic Acid [4]) was greater than 5 and the Ratio (Nucleic Acid [5]) was greater than 3. The remaining at 0.25 h [6] was 90%, the remaining at 2 min [7] was 99% and the Ratio (Nucleic Acid [8]) was greater than 3. It also gave a Ratio (Nucleic Acid [9]) greater than 5, a Drug uptake (Blood [10]) of 0.343 % ID/g and a Drug uptake (Liver) of 1.8 % ID/g. The Ratio (Nucleic Acid [11]) was greater than 3, the Drug uptake (Muscle tissue [12]) was 0.134 % ID/g and the Drug uptake (Rattus norvegicus [13]) was 0.119 % ID/g. The Drug uptake (Bone [14]) was 0.144 % ID/g, the Drug uptake (Rattus norvegicus [15]) was 0.124 % ID/g and the remaining at 1 h [16] was 55%. For the same compound, the Drug uptake (Muscle tissue [17]) was 0.166 % ID/g, the remaining at 0.5 h [18] was 73% and the Drug uptake (Brain [19]) was 0.149 % ID/g. For the same compound, the Ratio (Nucleic Acid [20]) was greater than 3, the Drug uptake (Bone [21]) was 0.224 % ID/g and the Ratio [22] was greater than 2. For the same compound, the Drug uptake (Muscle tissue [23]) was 0.156 % ID/g, the Drug uptake (Blood [24]) was 0.287 % ID/g and the Retention_time (Plasma) was 10.5 min. The Drug uptake (Brain [25]) was 0.129 % ID/g, the Drug uptake (Bone [26]) was 0.182 % ID/g and the Drug uptake (Caudate) was “Active”. The Drug uptake (Kidney [27]) was 1.022 % ID/g.
